Reference: ChEMBL document CHEMBL3351885, “Putative kappa opioid heteromers as targets for developing analgesics free of adverse effects” (J Med Chem, 2014)
Active and inactive are the calls of the source.

Tests used:
[1] = tested on: Mus musculus; assay: Antinociceptive effect in intracerebroventricularly dosed ICR-CD1 mouse by tail flick test; format: functional
Summary of the method: (§1)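 Male ICR-CD1 mice, 17−25 g. Tail-flick latency was taken before dosing and at the compound's peak time, with a 10 s cutoff. Response was expressed as %MPE = (test − control)/(10 − control) × 100. Three groups of 8−10 mice per dose-response curve, each mouse used once. ED50 with 95% CI came from nonlinear regression.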

[2] = tested on: Mus musculus; assay: Antinociceptive effect in intrathecally dosed ICR-CD1 mouse assessed as peak time for antinociceptive effect by tail flick test; format: functional
Summary of the method: (§2)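 Peak time in the mouse tail-flick test was set by measuring antinociception at 5, 10, 20, 30 and 60 min after dosing; latency cutoff 10 s; response expressed as %MPE.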

[3] = molecular target: T1, Opioid receptors; delta & kappa (Homo sapiens) (UniProt P41145+P41143); assay: Agonist activity at human delta-kappa opioid receptor expressed in HEK293 cells assessed as induction of intracellular calcium release by FLIPR assay; format: functional, cell-based
T1 sequence (P41143 whole entry, looked up): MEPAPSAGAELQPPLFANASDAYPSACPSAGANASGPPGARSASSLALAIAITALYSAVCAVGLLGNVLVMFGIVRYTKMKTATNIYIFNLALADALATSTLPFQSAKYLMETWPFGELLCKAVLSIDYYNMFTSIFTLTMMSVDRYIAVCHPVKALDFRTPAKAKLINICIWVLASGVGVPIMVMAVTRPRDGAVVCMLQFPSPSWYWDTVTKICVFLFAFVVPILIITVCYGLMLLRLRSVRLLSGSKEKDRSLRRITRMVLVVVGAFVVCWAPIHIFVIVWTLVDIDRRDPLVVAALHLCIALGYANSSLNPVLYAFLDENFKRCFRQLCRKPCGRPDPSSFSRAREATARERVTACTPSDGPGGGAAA
T1 sequence (P41145 whole entry, looked up): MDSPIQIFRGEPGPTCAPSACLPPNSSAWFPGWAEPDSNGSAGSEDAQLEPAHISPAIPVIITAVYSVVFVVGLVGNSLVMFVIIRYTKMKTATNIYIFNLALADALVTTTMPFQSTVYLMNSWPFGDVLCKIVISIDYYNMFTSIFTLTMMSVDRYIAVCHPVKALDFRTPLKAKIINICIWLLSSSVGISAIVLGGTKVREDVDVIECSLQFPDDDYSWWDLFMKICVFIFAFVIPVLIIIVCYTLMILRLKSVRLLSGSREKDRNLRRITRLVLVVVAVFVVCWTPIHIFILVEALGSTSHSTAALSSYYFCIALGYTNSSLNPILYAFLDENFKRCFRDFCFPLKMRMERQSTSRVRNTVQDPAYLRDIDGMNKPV
Summary of the method: (§3)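 HEK293 cells stably carrying chimeric Δ6-Gαqi-myr, transiently transfected with one or two opioid receptor cDNAs (200 ng/20000 cells, Lipofectamine 2000). Cells were reseeded at 24 h and assayed 48 h post-transfection with a FLIPR Ca2+ kit. Fluorescence was read for 90 s after ligand addition to build concentration-response curves; mean ± SEM, n = 3−5.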

[4] = tested on: Mus musculus; assay: Antinociceptive effect in intrathecally dosed ICR-CD1 mouse by tail flick test; format: functional; summary of the method: as §1
[5] = molecular target: T2, Opioid receptors; mu & kappa (Homo sapiens) (UniProt P41145+P35372); assay: Agonist activity at human mu-kappa opioid receptor expressed in HEK293 cells assessed as induction of intracellular calcium release by FLIPR assay; format: functional, cell-based; summary of the method: as §3
T2 sequence (P35372 whole entry, looked up): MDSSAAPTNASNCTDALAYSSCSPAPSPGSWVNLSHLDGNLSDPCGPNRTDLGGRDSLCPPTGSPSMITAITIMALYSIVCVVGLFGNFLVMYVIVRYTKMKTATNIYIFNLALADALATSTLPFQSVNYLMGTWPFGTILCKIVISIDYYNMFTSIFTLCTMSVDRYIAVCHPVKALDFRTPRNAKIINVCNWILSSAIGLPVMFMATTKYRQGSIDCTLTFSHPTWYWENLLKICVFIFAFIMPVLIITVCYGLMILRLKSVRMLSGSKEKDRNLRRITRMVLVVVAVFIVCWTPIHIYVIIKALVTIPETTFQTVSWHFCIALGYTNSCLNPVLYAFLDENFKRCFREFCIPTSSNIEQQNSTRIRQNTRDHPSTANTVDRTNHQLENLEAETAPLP
T2 sequence (P41145 whole entry, looked up): as the sequence (P41145 whole entry, looked up) above

[6] = tested on: Mus musculus; assay: Antinociceptive effect in intracerebroventricularly dosed ICR-CD1 mouse assessed as drug tolerance development measured after 25 hrs by tail flick test; format: functional, organism-based
Summary of the method: (§4)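 Acute tolerance: the highest (ED80−90) dose of the day-1 dose-response curve was given again 24 h later to the same mice in the tail-flick test. No significant difference between days was scored as no tolerance.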

[7] = tested on: Mus musculus; assay: Antinociceptive effect in intracerebroventricularly dosed ICR-CD1 mouse assessed as peak time for antinociceptive effect by tail flick test; format: functional; summary of the method: as §2
[8] = molecular target: Delta-type opioid receptor (Homo sapiens) (UniProt P41143); assay: Agonist activity at human delta opioid receptor expressed in HEK293 cells assessed as induction of intracellular calcium release by FLIPR assay; format: functional, cell-based; summary of the method: as §3
Chain of Delta-type opioid receptor (Homo sapiens) (P41143 whole entry): as the sequence (P41143 whole entry, looked up) above

[9] = molecular target: Opioid receptors; mu & delta (Homo sapiens) (UniProt P41143+P35372); assay: Agonist activity at human mu-delta opioid receptor expressed in HEK293 cells assessed as induction of intracellular calcium release by FLIPR assay; format: functional, cell-based; summary of the method: as §3
Chain of Opioid receptors; mu & delta (Homo sapiens) (P35372 whole entry, looked up): as the sequence (P35372 whole entry, looked up) above
Chain of Opioid receptors; mu & delta (Homo sapiens) (P41143 whole entry, looked up): as the sequence (P41143 whole entry, looked up) above

[10] = tested on: Mus musculus; assay: Potency ratio, ratio,of ED50 for antinociceptive effect in intracerebroventricularly dosed ICR-CD1 mouse to ED50 for intrathecally dosed ICR-CD1 mouse by tail flick test; format: functional
[11] = molecular target: Mu-type opioid receptor (Homo sapiens) (UniProt P35372); assay: Agonist activity at human mu opioid receptor expressed in HEK293 cells assessed as induction of intracellular calcium release by FLIPR assay; format: functional, cell-based; summary of the method: as §3
Chain of Mu-type opioid receptor (Homo sapiens) (P35372 whole entry): as the sequence (P35372 whole entry, looked up) above

[12] = tested on: Mus musculus; assay: Antinociceptive effect in intrathecally dosed ICR-CD1 mouse assessed as drug tolerance development measured after 25 hrs by tail flick test; format: functional, organism-based; summary of the method: as §4
[13] = molecular target: Kappa-type opioid receptor (Homo sapiens) (UniProt P41145); assay: Agonist activity at human kappa opioid receptor expressed in HEK293 cells assessed as induction of intracellular calcium release by FLIPR assay; format: functional, cell-based; summary of the method: as §3
Chain of Kappa-type opioid receptor (Homo sapiens) (P41145 whole entry): as the sequence (P41145 whole entry, looked up) above

[14] = tested on: Mus musculus; assay: Antinociceptive effect in sc dosed ICR-CD1 mouse by tail flick test; format: functional; summary of the method: as §1
[15] = tested on: Mus musculus; assay: Antinociceptive effect in orally dosed ICR-CD1 mouse by tail flick test; format: functional; details: po; summary of the method: as §1
[16] = tested on: Mus musculus; assay: Induction of aversion in ICR-CD1 mouse at 0.1 to 1 mg/kg, sc by conditioned place preference assay; format: organism-based; parameters: dose 0.1-1 mg/kg, route subcutaneous; details: in vivo
Summary of the method: (§5)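 Two-chamber place conditioning with rod versus mesh floors. Bias was taken in a 20 min free-exploration pretest, and groups were counterbalanced. Drug or vehicle (saline with 1% DMSO) was paired with one chamber and saline with the other, injected sc 20 min before 30 min confinement. Four drug and four saline sessions alternated daily. Tests of 20 min came after the 4th and 8th sessions. Score = change in CS+ time from pretest; Bonferroni t test against vehicle.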

[17] = tested on: Mus musculus; assay: Antinociceptive effect in sc dosed ICR-CD1 mouse by tail flick test relative to morphine; format: functional
[18] = tested on: Mus musculus; assay: Antinociceptive effect in intrathecally dosed ICR-CD1 mouse co-treated with kappa opioid receptor antagonist norB-NI by tail flick test; format: functional, organism-based
[19] = tested on: Mus musculus; assay: Rewarding effect in ICR-CD1 mouse at 0.3 to 10 mg/kg, sc in presence of naloxone by conditioned place preference assay; format: functional, organism-based
[20] = tested on: Mus musculus; assay: Ratio of antinociceptive effect in intrathecally dosed ICR-CD1 mouse in presence of 500 nmol naloxone to antinociceptive effect in intrathecally dosed ICR-CD1 mouse in absence of 500 nmol naloxone; format: functional
[21] = molecular target: Delta-type opioid receptor (Homo sapiens) (UniProt P41143); assay: Agonist activity at human delta opioid receptor expressed in HEK293 cells assessed as induction of beta-arrestin 2 recruitment incubated for 60 mins by fluorescent microscopy; format: cell-based
Summary of the method: (§6)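 HEK293 cells were transiently transfected with single or paired opioid receptors, replated on chamber slides after 24 h and left overnight. Ligands in serum-free medium were applied for 60 min at 37 °C. Cells were fixed in 4% paraformaldehyde, then stained with goat anti-β-arrestin2 (1 μg/mL, 4 °C overnight), fluorescent anti-goat secondary (30 min, RT) and DAPI. A brighter membrane on fluorescence microscopy scored as recruitment.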

[22] = tested on: Mus musculus; assay: Antinociceptive effect in intrathecally dosed ICR-CD1 mouse co-treated with delta opioid receptor antagonist NTB by tail flick test; format: functional, organism-based
[23] = molecular target: T2, Opioid receptors; mu & kappa (Homo sapiens); assay: Agonist activity at human mu-kappa opioid receptor expressed in HEK293 cells assessed as induction of beta-arrestin 2 recruitment incubated for 60 mins by fluorescent microscopy; format: cell-based; summary of the method: as §6
[24] = molecular target: Kappa-type opioid receptor (Homo sapiens) (UniProt P41145); assay: Agonist activity at human kappa opioid receptor expressed in HEK293 cells assessed as induction of beta-arrestin 2 recruitment incubated for 60 mins by fluorescent microscopy; format: cell-based; summary of the method: as §6
[25] = tested on: Mus musculus; assay: Antinociceptive effect in ICR-CD1 mouse dosed intrathecally twice on day 1 and day 2 followed by injection with same dose on day 3 by tail flick test; format: functional
[26] = molecular target: Mu-type opioid receptor (Homo sapiens) (UniProt P35372); assay: Agonist activity at human mu opioid receptor expressed in HEK293 cells assessed as induction of beta-arrestin 2 recruitment incubated for 60 mins by fluorescent microscopy; format: cell-based; summary of the method: as §6
[27] = tested on: Mus musculus; assay: Physical dependence in ICR-CD1 mouse assessed as induction of jumps over 10 mins period at 2.5 to 10 mg/kg, sc dosed three times daily for 4 days and 10 mg/kg, sc on day 5 followed 3 hrs later by single 50 mg/kg, sc naloxone; format: organism-based; details: in vivo
Summary of the method: (§7)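 Mice received sc drug three times daily for 4 days (2.5−10 mg/kg), then 10 mg/kg on day 5, with sc naloxone 3 h later. Jumps were counted over 10 min. A morphine group served as control.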

[28] = tested on: Mus musculus; assay: Rewarding effect in ICR-CD1 mouse at 0.3 to 10 mg/kg, sc by conditioned place preference assay; format: functional, organism-based; summary of the method: as §5
[29] = tested on: Mus musculus; assay: Physical dependence in ICR-CD1 mouse assessed as induction of jumps over 10 mins period at 2.5 to 10 mg/kg, sc dosed three times daily for 4 days and 10 mg/kg, sc on day 5 followed 3 hrs later by single 10 mg/kg, sc naloxone; format: organism-based; details: in vivo; summary of the method: as §7
[30] = molecular target: T1, Opioid receptors; delta & kappa (Homo sapiens); assay: Agonist activity at human kappa-delta opioid receptor expressed in HEK293 cells assessed as induction of beta-arrestin 2 recruitment incubated for 60 mins by fluorescent microscopy; format: cell-based; summary of the method: as §6
[31] = tested on: Mus musculus; assay: Induction of aversion in ICR-CD1 mouse at 0.3 to 10 mg/kg, sc by conditioned place preference assay; format: organism-based; parameters: dose 0.3-10 mg/kg, route subcutaneous; details: in vivo; summary of the method: as §5
[32] = tested on: Mus musculus; assay: Antinociceptive effect in intrathecally dosed ICR-CD1 mouse co-treated with mu opioid receptor antagonist beta-FNA by tail flick test; format: functional, organism-based

SMILES	MPE [1] [%]	Time [2] [min]	Activity [3]	MPE [4] [%]	Activity [5]	ED50 [1] [pmol]	Activity [6]	Time [7] [min]	Activity [8]	Activity [9]	Ratio ED50 [10]	Activity [11]	Activity [12]	Activity [13]	ED50 [4] [pmol]	further results
O=C(N[C@@H]1CC[C@@]2(O)[C@H]3Cc4ccc(O)c5c4[C@@]2(CCN3CC2CC2)[C@H]1O5)c1cc2cc(Cl)ccc2[nH]1	<60	20	Active	<60	Active	–	–	–	–	–	–	–	–	–	–	–
Cn1c(C(=O)N[C@@H]2CC[C@@]3(O)[C@H]4Cc5ccc(O)c6c5[C@@]3(CCN4CC3CC3)[C@H]2O6)cc2ccccc21	–	10	Active	–	Active	550.4	Active	10	Active	Active	24	Active	Active	Active	23.06	–
O=C(N[C@@H]1CC[C@@]2(O)[C@H]3Cc4ccc(O)c5c4[C@@]2(CCN3CC2CC2)[C@H]1O5)c1c[nH]c2ccccc12	<60	20	Active	–	Active	–	–	–	–	–	–	–	Active	–	29.39	–
O=C(N[C@@H]1CC[C@@]2(O)[C@H]3Cc4ccc(O)c5c4[C@@]2(CCN3CC2CC2)[C@H]1O5)c1cc2cc(F)ccc2[nH]1	<60	10	inactive	–	–	–	–	–	–	Active	–	–	inactive	–	295	–
O=C(N[C@@H]1CC[C@@]2(O)[C@H]3Cc4ccc(O)c5c4[C@@]2(CCN3CC2CC2)[C@H]1O5)c1cc2ccccc2o1	–	10	Active	–	Active	580.8	Active	10	Active	Active	3	Active	Active	Active	191.9	–
CN1CC[C@]23c4c5ccc(O)c4O[C@H]2[C@@H](O)C=C[C@H]3[C@H]1C5 [MORPHINE]	–	–	–	–	–	–	–	–	–	–	–	–	–	–	–	ED50 [14]: 7.8 mg/kg; ED50 [15]: 2.51 mg/kg
O=C(N[C@@H]1CC[C@@]2(O)[C@H]3Cc4ccc(O)c5c4[C@@]2(CCN3CC2CC2)[C@H]1O5)c1cc2ccccc2s1	<60	20	Active	<60	Active	–	–	–	Active	Active	–	Active	–	Active	–	–
COC(=O)[C@@H]1C[C@H](OC(C)=O)C(=O)[C@H]2[C@@]1(C)CC[C@H]1C(=O)O[C@H](c3ccoc3)C[C@]21C [SALVINORIN A]	–	–	–	–	–	–	–	–	–	–	–	–	–	–	–	Activity [16]: Toxic
O=C(N[C@@H]1CC[C@@]2(O)[C@H]3Cc4ccc(O)c5c4[C@@]2(CCN3CC2CC2)[C@H]1O5)c1ccc2[nH]ccc2c1	<60	20	Active	<60	Active	–	–	–	–	–	–	–	–	–	–	–
O=C(N[C@@H]1CC[C@@]2(O)[C@H]3Cc4ccc(O)c5c4[C@@]2(CCN3CC2CC2)[C@H]1O5)c1cc2ccccc2[nH]1	–	10	Active	–	Active	1252.2	Active	10	Active	Active	59	Active	Active	Active	21.27	Ratio ED50 [17]: 9; Activity [18]: Active; Activity [19]: inactive; Ratio [20]: 15; Activity [21]: Active; Activity [22]: Active; Activity [23]: inactive; Activity [24]: Active; ED50 [25]: 29.47 pmol; Activity [26]: Active; Activity [27]: Non-toxic; Activity [28]: Dose-dependent effect; Activity [29]: Non-toxic; Activity [30]: inactive; ED50 [14]: 0.97 mg/kg; ED50 [15]: 9.08 mg/kg; Activity [31]: Non-toxic; Activity [32]: Active
